Source: ChEMBL document CHEMBL2321740, “Arylazanylpyrazolone derivatives as inhibitors of mutant superoxide dismutase 1 dependent protein aggregation for the treatment of amyotrophic lateral sclerosis” (J Med Chem, 2013)
Activity calls are given as the source filed them. The calls are words filed in the database; no cut-off is given here.

How the values were obtained:
[1] = Inhibition of SOD1 mutant (unknown origin); design: species or system Homo sapiens
PC-12 = test: Inhibition of SOD1 mutant -induced cytotoxicity in rat PC12 cells after 24 hrs by fluorescence assay in presence of proteosome inhibitor MG132; type: cell-based
Outline: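 PC12 cells expressing G93A SOD1 seeded at 15000 cells/well, held 24 h, then given compound in 12-point dose-response, top concentration 32 μM, halved at each step. After 24 h with compound, MG132 added (final 100 nM). Viability read 48 h later: cells washed twice with PBS, Calcein-AM 1 μM final for 20 min at room temperature, fluorescence intensity measured.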

[2] = Inhibition of SOD1 mutant -induced cytotoxicity in cortical neurons after 24 hrs by fluorescence assay in presence of proteosome inhibitor MG132
Caco-2 [3] = test: Apparent permeability of the compound from basolateral to apical side in human Caco2 cells; type: ADME, cell-based
Liver [4] = test: Half life in mouse liver microsomes in absence of NADPH; type: ADME, Microsome
Liver microsomes [5] = test: Half life in human liver microsomes in absence of NADPH; type: ADME, Microsome
Caco-2 [6] = test: Apparent permeability of the compound from apical to basolateral side in human Caco2 cells; type: ADME, cell-based
Liver microsomes [7] = test: Half life in human liver microsomes in presence of NADPH; type: ADME, Microsome
[8] = Inhibition of SOD1 mutant -induced cytotoxicity in assessed as recovery of neuronal activity at 10 uM after 24 hrs by fluorescence assay in presence of proteosome inhibitor MG132 relative to control; design: scale not given: the % may be the effect or the level left
Caco-2 [9] = test: Efflux ratio of permeability from basolateral to apical side over apical to basolateral side in human Caco2 cells; type: ADME, cell-based
Liver [10] = test: (§1) Half life in mouse liver microsomes in presence of NADPH; type: ADME, Microsome; details: microsomes
[11] = Aqueous solubility of the compound; type: physicochemical; details: buffer
[12] = as §1; type: ADME, Microsome; details: liver microsomes

CN(Cc1cc(=O)n(C)[nH]1)c1cc(Cl)cc(Cl)c1
EC50 [1]: 750 nM

CN(Cc1cc(=O)[nH][nH]1)c1ccc(Cl)cc1
EC50 [1]: 830 nM

CN(CCCc1cc(=O)[nH][nH]1)c1cc(Cl)cc(Cl)c1
Activity (PC-12): Active
EC50 [1]: 1450 nM
Activity [2]: inactive

CN(Cc1cc(=O)[nH][nH]1)c1ccc2ccccc2c1
EC50 [1]: 830 nM

CCN(Cc1cc(=O)[nH][nH]1)c1cc(Cl)cc(Cl)c1
EC50 [1]: 350 nM

COc1cccc(N(C)Cc2cc(=O)[nH][nH]2)c1
EC50 [1]: 810 nM

CN1N=C(CN(C)c2cc(Cl)cc(Cl)c2)C(C)(C)C1=O
EC50 [1]: > 32000 nM

CN(CCc1cc(=O)[nH][nH]1)c1cc(Cl)cc(Cl)c1
EC50 [1]: 1190 nM

CN(Cc1cc(=O)n(C)n1C)c1cc(Cl)cc(Cl)c1
EC50 [1]: > 32000 nM

CC(C)N(Cc1cc(=O)[nH][nH]1)c1cc(Cl)cc(Cl)c1
EC50 [1]: 610 nM

O=c1cc(CN(c2cc(Cl)cc(Cl)c2)C2CC2)[nH][nH]1
EC50 [1]: 530 nM

CN(Cc1cc(=O)[nH][nH]1)c1cc(Cl)cc(Cl)c1
Papp (Caco-2 [3]): 7.6 ×10⁻⁶ cm/s
t1/2 (Liver [4]): > 3 h
EC50 [1]: 570 nM
t1/2 (Liver microsomes [5]): > 3 h
Papp (Caco-2 [6]): 2.2 ×10⁻⁶ cm/s
t1/2 (Liver microsomes [7]): > 3 h
Activity [8]: 100%
Ratio (Caco-2 [9]): 3.5
t1/2 (Liver [10]): 0.417 h
solubility [11]: >= 150 uM

CN(Cc1cc(=O)[nH][nH]1)c1cccc(Br)c1
EC50 [1]: 750 nM

CN(Cc1cc(=O)[nH][nH]1)c1cccc2ccccc12
EC50 [1]: 310 nM

O=c1cc(CN(Cc2ccccc2)c2cc(Cl)cc(Cl)c2)[nH][nH]1
EC50 [1]: 690 nM

CN(Cc1cc(=O)[nH][nH]1)c1ccc(Cl)c(Cl)c1
EC50 [1]: 420 nM

O=c1cc(CN2CCc3ccccc32)[nH][nH]1
EC50 [1]: 1060 nM

CN(Cc1cc(=O)[nH][nH]1)c1ccccc1
EC50 [1]: 750 nM

CN(Cc1cc(=O)n(Cc2ccccc2)[nH]1)c1cc(Cl)cc(Cl)c1
EC50 [1]: 490 nM

O=c1cc(CNc2cc(Cl)cc(Cl)c2)[nH][nH]1
Papp (Caco-2 [3]): 28.1 ×10⁻⁶ cm/s
t1/2 (Liver [4]): 1.67 h
EC50 [1]: 780 nM
t1/2 (Liver microsomes [5]): > 3 h
Papp (Caco-2 [6]): 0.6 ×10⁻⁶ cm/s
t1/2 (Liver microsomes [7]): 1.58 h
Ratio (Caco-2 [9]): 47.1
t1/2 (Liver [10]): 0.5 h
solubility [11]: >= 150 uM

O=c1cc(CN2CCCc3ccccc32)[nH][nH]1
EC50 [1]: 800 nM

O=c1cc(COc2cc(Cl)cc(Cl)c2)[nH][nH]1
t1/2 (Liver [4]): 1.85 h
EC50 [1]: 400 nM
t1/2 (Liver microsomes [5]): 2.88 h
half-life [12]: 0.6 h

CN(Cc1cc(=O)[nH][nH]1)c1ccc(Br)cc1
EC50 [1]: 710 nM

CN(Cc1cc(=O)[nH]n1C)c1cc(Cl)cc(Cl)c1
EC50 [1]: > 32000 nM

CN(Cc1cc(=O)[nH][nH]1)c1ccccc1Br
EC50 [1]: 1200 nM

O=c1cc(CN(c2ccccc2)c2cc(Cl)cc(Cl)c2)[nH][nH]1
EC50 [1]: 1310 nM

Cc1c(CN(C)c2cc(Cl)cc(Cl)c2)n(C)n(C)c1=O
EC50 [1]: > 32000 nM

Cn1[nH]c(COc2cc(Cl)cc(Cl)c2)cc1=O
EC50 [1]: 670 nM

O=c1[nH][nH]c2c1CCN(c1cc(Cl)cc(Cl)c1)C2
EC50 [1]: 650 nM

CN(Cc1cc(=O)[nH][nH]1)c1ccc(F)cc1
EC50 [1]: 1400 nM

CN(Cc1cc(=O)[nH][nH]1)c1ccc(Cl)cc1Cl
EC50 [1]: 290 nM

CC(C)(C)N(Cc1cc(=O)[nH][nH]1)c1cc(Cl)cc(Cl)c1
EC50 [1]: 1270 nM

C#CCN(Cc1cc(=O)[nH][nH]1)c1cc(Cl)cc(Cl)c1
EC50 [1]: 1020 nM

CN(Cc1cc(=O)[nH][nH]1)c1ccc(C#N)cc1
EC50 [1]: 1270 nM

O=c1[nH][nH]c2c1CN(c1cc(Cl)cc(Cl)c1)CC2
Activity (PC-12): Active
EC50 [1]: 1450 nM
Activity [2]: inactive
